Experiments:
Design in all cases: scale not given: the % may be the effect or the level left
Platelet [1] = test: Inhibition of platelet activating factor-induced platelet aggregation in rabbit platelets at 100 ug/mL treated […] before […] challenge relative to control; type: functional, Oryctolagus cuniculus
Procedure, shortened: (§1)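 Rabbit platelets were preincubated at 37 °C for 3 min with compound at 100 μg/mL, or with 0.5% DMSO as the control, before the inducer was added. Inducers were thrombin 0.1 U/mL, arachidonic acid 100 μM, collagen 10 μg/mL, or PAF. The read-out was % aggregation, with 3–6 replicates.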

Platelet [2] = test: Inhibition of arachidonic acid-induced platelet aggregation in rabbit platelets at 50 ug/mL treated 30 mins before […] challenge relative to control; type: functional, Oryctolagus cuniculus
Platelet [3] = test: Inhibition of thrombin-induced platelet aggregation in rabbit platelets at 100 ug/mL treated […] before thrombin challenge relative to control; type: functional, Oryctolagus cuniculus; procedure, shortened: as §1
Platelet [4] = test: Inhibition of arachidonic acid-induced platelet aggregation in rabbit platelets at 20 ug/mL treated 30 mins before […] challenge relative to control; type: functional, Oryctolagus cuniculus
Platelet [5] = test: Inhibition of collagen-induced platelet aggregation in rabbit platelets at 100 ug/mL treated […] before […] challenge relative to control; type: functional, Oryctolagus cuniculus; procedure, shortened: as §1
Platelet [6] = test: Inhibition of arachidonic acid-induced platelet aggregation in rabbit platelets at 100 ug/mL treated […] before […] challenge relative to control; type: functional, Oryctolagus cuniculus; procedure, shortened: as §1
Platelet [7] = test: Inhibition of platelet activating factor-induced platelet aggregation in rabbit platelets at 50 ug/mL treated […] before […] challenge relative to control; type: functional, Oryctolagus cuniculus
Procedure, shortened: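 PAF-induced aggregation of rabbit platelets was run after 3 min preincubation at 37 °C with compound at graded levels or 0.5% DMSO control. PAF is given as 2 ng/mL in the footnote and 2 nM in the column header. Output is % aggregation with n per point.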

Platelet [8] = test: Inhibition of collagen-induced platelet aggregation in rabbit platelets at 50 ug/mL treated 30 mins before […] challenge relative to control; type: functional, Oryctolagus cuniculus
Platelet [9] = test: Inhibition of thrombin-induced platelet aggregation in rabbit platelets at 50 ug/mL treated 30 mins before thrombin challenge relative to control; type: functional, Oryctolagus cuniculus
Platelet [10] = test: Inhibition of platelet activating factor-induced platelet aggregation in rabbit platelets at 10 ug/mL treated 3 mins before platelet activating factor challenge relative to control
Platelet [11] = test: Inhibition of platelet activating factor-induced platelet aggregation in rabbit platelets at 20 ug/mL treated 3 mins before platelet activating factor challenge relative to control
Platelet [12] = test: Inhibition of platelet activating factor-induced platelet aggregation in rabbit platelets at 5 ug/mL treated 3 mins before platelet activating factor challenge relative to control
Platelet [13] = test: Inhibition of arachidonic acid-induced platelet aggregation in rabbit platelets at 50 ug/mL treated 3 min before arachidonic acid challenge relative to control
Platelet [14] = test: Inhibition of arachidonic acid-induced platelet aggregation in rabbit platelets at 5 ug/mL treated 3 mins before arachidonic acid challenge relative to control
Platelet [15] = test: Inhibition of arachidonic acid-induced platelet aggregation in rabbit platelets at 10 ug/mL treated 3 mins before arachidonic acid challenge relative to control

| SMILES | Activity (Platelet [1]) | Activity (Platelet [2]) | Activity (Platelet [3]) | Activity (Platelet [4]) | Activity (Platelet [5]) | Activity (Platelet [6]) | Activity (Platelet [7]) | Activity (Platelet [8]) | Activity (Platelet [9]) | Activity (Platelet [10]) | Activity (Platelet [11]) | Activity (Platelet [12]) | Activity (Platelet [13]) | Activity (Platelet [14]) | Activity (Platelet [15]) |
| --- | --- | --- | --- | --- | --- | --- | --- | --- | --- | --- | --- | --- | --- | --- | --- |
| COc1cc2c(cc1OC)-c1c(OC)c(OC)c(O)c3c1[C@@H](C2)N(C)CC3 [THALBAICALIDINE] | 73.6% | 72.2% | 86.3% | 82.2% | 0% | 4.2% | – | – | – | – | – | – | – | – | – |
| COc1cc2ccnc3c2c(c1OC)-c1ccccc1C3=O [LYSICAMINE] | – | 16.3% | – | – | – | – | 83.7% | 55.2% | 88.9% | – | – | – | – | – | – |
| COc1cc2c(O)c3c4c(cc(OC)c(OC)c4c2cc1OC)CCN3C | 0% | – | 78.8% | – | 12.7% | 21.8% | 0% | – | – | 64.9% | 25.2% | 77.9% | – | – | – |
| COc1cc2c(cc1OC)-c1c(OC)c(OC)cc3ccnc(c13)C2=O [OXOGLAUCINE] | – | – | – | – | – | – | 84.4% | 74.4% | 87% | – | – | – | 55.8% | – | – |
| COc1cc2c(cc1OC)-c1c(OC)c(OC)c(OC)c3ccnc(c13)C2=O [OXOPURPUREINE] | 87.2% | – | – | – | 53.5% | 43.7% | – | – | – | – | – | – | – | – | – |
| COc1cc2c(cc1OC)-c1c(OC)c(O)cc3c1[C@H](C2)N(C)CC3 [PREDICENTRINE] | 74% | 62% | 88.9% | 83.2% | 0% | 0% | – | – | – | – | – | – | – | – | – |
| CNCCc1c(OC)c(OC)c(OC)c2c1ccc1cc(OC)c(OC)cc12 [THALICPUREINE] | 0% | 0% | 33.6% | 41.9% | 0% | 0% | 3.9% | – | – | 78.8% | 55.5% | 82.4% | – | 83.7% | 74.2% |
| COc1cc2c3c(cc4ccccc4c3c1O)N(C)CC2 [DEHYDROLIRINIDINE] | 51.7% | 23.8% | 86.3% | 77.6% | 0% | 0% | – | – | – | – | – | – | – | – | 82.8% |
